Tests used:
HLY-1 cells = assay: Growth inhibition, ATP-based luminescent assay; assay type: cell-based, human; conditions: HLY-1, single dose, 48 hr
Outline: (§1)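 Cells received a single dose of test compound over a concentration range and proliferation was read at 48 hr by luminescent ATP quantification. Luminescence was converted to cell number using per-line standard curves built from trypan blue counts. Viability was normalised to controls and expressed as 1 − fractional viability, and GI25/GI50 were fitted. Experiments were run three times in triplicate.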

[1] = tested on: ABC-DLBCL cell lines HBL-1 and TMD8; assay: Caspase-3/7 cleavage assay; assay type: cell-based, human
Outline: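 Caspase-3/7 cleavage assay run within 48 hr of exposure to increasing concentrations of test compound.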

OCI-Ly1 cells = assay: Trypan blue cell number and Annexin V+ DAPI− apoptosis time course, 14 days; assay type: cell-based, human; conditions: treated daily at the doses used for TMD8, 14 days
Outline: (§2)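 Cell lines were dosed with test compound every 24 hr. Every 48 hr for 14 days, cells were counted by trypan blue exclusion and apoptosis was measured as Annexin V+ DAPI− by flow cytometry. Cell number is expressed as % of vehicle at each time point.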

OCI-Ly1 xenografts = assay: OCI-Ly1 xenograft in NOD-SCID mice; assay type: in vivo; conditions: IP 25 mg/kg/day, 14 injections
Outline: (§3)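 Eight-week-old male NOD-SCID (NOD.CB17-Prkdcscid/J) mice received 10^7 low-passage cells subcutaneously in 50% Matrigel in the right flank. At an average tumour size of 120 mm3, mice were randomised to test compound 25 mg/kg/day IP or vehicle (5% DMSO) for 14 consecutive days and sacrificed 24 hr after the 14th injection. Caliper volume, (smallest diameter² × largest)/2, was taken three times weekly. Ki-67 IHC was counted per high-power field.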

[2] = target: MALT1 paracaspase domain (329–728) (Homo sapiens, UniProt Q9UDY8); assay: LC-MS covalent modification; assay type: binding
[3] = target: LZ-MALT1 (recombinant MALT1 (340–789) fused with a leucine zipper dimerization motif) (Homo sapiens, UniProt Q9UDY8); assay: LZ-MALT1 fluorescence activity assay; assay type: biochemical; conditions: preincubation with compound before Ac-LRSR-AMC
Outline: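 Recombinant MALT1 (340–789) fused to a leucine zipper dimerization motif was preincubated with test compound (0–25 µM) for 5–90 min. Ac-LRSR-AMC substrate was then added, and AMC release was read by fluorescence at 360 nm excitation and 465 nm emission. Percent inhibition was normalized and plotted against preincubation time.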

U2932 cells = assay: Growth inhibition, ATP-based luminescent assay; assay type: cell-based, human; conditions: U2932, single dose, 48 hr
Outline: as §1

caspase-8 = caspase-8 (Homo sapiens, UniProt Q14790); assay: Caspase selectivity; assay type: biochemical
Chain of caspase-8 (Q14790 217-374 limits assumed): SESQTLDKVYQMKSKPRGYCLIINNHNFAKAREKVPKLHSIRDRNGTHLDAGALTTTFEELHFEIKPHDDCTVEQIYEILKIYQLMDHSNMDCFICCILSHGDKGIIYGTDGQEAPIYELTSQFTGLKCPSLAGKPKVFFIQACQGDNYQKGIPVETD
Chain of caspase-8 (Q14790 385-479 limits assumed): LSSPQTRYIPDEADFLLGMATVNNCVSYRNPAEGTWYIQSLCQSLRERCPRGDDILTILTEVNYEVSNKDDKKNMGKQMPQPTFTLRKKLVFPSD

HBL-1 cells [4] = assay: Intracellular concentration by LC-MS; assay type: in vitro ADME, human
Outline: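 HBL-1 cells were exposed to 0.02, 0.2 or 2 µM test compound for 2 hr, washed three times, and intracellular compound was quantified by LC-MS. For free-drug kinetics, cells at 0.2 µM were sampled at 30 min and at 2, 6, 12, 24 and 48 hr.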

[5] = tested on: MALT1 substrate cleavage in HBL-1 and TMD8 cell lines; assay: Cleavage of MALT1 substrates A20, BCL10, RELB, western blot with MG-132; assay type: cell-based, human; conditions: 2 µM, 30 min, then 5 µM MG-132 for 1 or 2 hr
Outline: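 HBL-1 and TMD8 cells were pretreated for 30 min with 2 µM test compound or vehicle. Proteasome inhibitor MG-132 (5 µM) was then added for a further 1 or 2 hr so that cleaved substrate forms could accumulate. Western blots were probed for A20, RELB and BCL10, and cleavage products were identified by band position.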

[6] = tested on: GCB-DLBCL cell lines (OCI-Ly7 and OCI-Ly1); assay: Growth inhibition, ATP-based luminescent assay; assay type: cell-based, human; conditions: two GCB-DLBCL cell lines, single dose, 48 hr
Outline: as §1

OCI-Ly10 cells = assay: Growth inhibition, ATP-based luminescent assay; assay type: cell-based, human; conditions: OCI-Ly10, single dose, 48 hr
Outline: as §1

HBL-1 xenografts = assay: HBL-1 xenograft in NOD-SCID mice; assay type: in vivo; conditions: IP 25 mg/kg/day, 14 injections
Outline: as §3

[7] = tested on: Z-VRPR-FMK signature genes in HBL-1 and TMD8 cell lines; assay: Gene expression profiling, GSEA; assay type: cell-based, human; conditions: GI50 concentrations (HBL-1 200 nM; TMD8 500 nM), 8 hr
caspase-3/7 activity = assay: Cell-based caspase-3/7 activity and apoptosis inhibition; conditions: at concentrations that suppress MALT1
HBL-1 cells [8] = assay: Growth inhibition, ATP-based luminescent assay; assay type: cell-based, human; conditions: HBL-1
Outline: as §1

HBL-1 cells [9] = assay: Recovery of cells after a single dose; assay type: cell-based, human; conditions: 0.2 µM dose level
[10] = tested on: NF-κB reporter in 293T cells expressing MALT1 C464A; assay: NF-κB reporter assay, PMA/ionomycin, BCL10 + MALT1 C464A; assay type: cell-based; conditions: 2 µM pretreatment 30 min, PMA/ionomycin 2 hr
TMD8 cells = assay: Growth inhibition, ATP-based luminescent assay; assay type: cell-based, human; conditions: TMD8
Outline: as §1

[11] = tested on: MALT1-mediated cleavage of CYLD in HBL-1 cells; assay: MALT1 cleavage of CYLD, western blotting and densitometry; assay type: cell-based, human
[12] = target: MALT1 active site mutant C464A (Homo sapiens, UniProt Q9UDY8, C464A); assay: LC-MS covalent modification, mutant; assay type: binding
[13] = tested on: ABC-DLBCL cell lines HBL-1 and TMD8, GCB-DLBCL cell line OCI-Ly1; set-up: species or system human; conditions: 48 hr, cell-based assays
Outline: as §1

[14] = tested on: nuclear c-REL in HBL-1 cells; assay: c-REL flow cytometry of whole cells or isolated nuclei; assay type: cell-based, human; conditions: 200 nM MI-2 or 50 µM Z-VRPR-FMK, 24 hr
Outline: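 HBL-1 cells were exposed for 24 hr to 200 nM test compound, to 50 µM Z-VRPR-FMK as positive control, or to vehicle. c-REL was then measured by flow cytometry in whole cells and in isolated nuclei.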

C57BL/6 mice = assay: Toxicity in mice; assay type: in vivo
[15] = tested on: NF-κB reporter activity in HBL-1 cells; assay: NF-κB reporter assay in HBL-1; assay type: cell-based, human; conditions: 200 nM
Outline: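 NF-κB luciferase reporter in HBL-1 cells treated with 200 nM test compound, 50 µM Z-VRPR-FMK or vehicle for 8 and 24 hr. Activity is given as % of vehicle, normalised to an internal control. Statistics used ANOVA with Bonferroni post-test.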

caspase-9 = caspase-9 (Homo sapiens, UniProt P55211); assay: Caspase selectivity; assay type: biochemical
Chain of caspase-9 (P55211 whole entry, species assumed): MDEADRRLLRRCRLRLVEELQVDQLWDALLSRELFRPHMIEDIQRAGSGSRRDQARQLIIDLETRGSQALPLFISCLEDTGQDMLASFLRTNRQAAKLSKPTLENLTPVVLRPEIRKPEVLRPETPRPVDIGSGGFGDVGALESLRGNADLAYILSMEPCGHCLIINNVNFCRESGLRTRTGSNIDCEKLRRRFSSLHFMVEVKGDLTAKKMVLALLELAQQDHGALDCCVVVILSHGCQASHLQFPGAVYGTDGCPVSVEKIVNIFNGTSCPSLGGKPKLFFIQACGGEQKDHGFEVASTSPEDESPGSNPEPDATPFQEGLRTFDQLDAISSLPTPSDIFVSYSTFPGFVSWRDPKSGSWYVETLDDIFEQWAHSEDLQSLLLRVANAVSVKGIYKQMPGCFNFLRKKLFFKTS

[16] = tested on: HBL-1, TMD8, and OCI-Ly10; assay: CFSE dilution proliferation assay; assay type: cell-based, human; conditions: increasing concentrations, 48, 72, and 96 hr
Outline: (§4)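 Cells were exposed to increasing concentrations of test compound, and CFSE dilution was read by flow cytometry at 48, 72 and 96 hr. 2 × 10^4 cells were acquired per sample, and DAPI staining was used to gate viable cells for analysis.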

[17] = target: paracaspase domain of MALT1 (residues 329–728) (Homo sapiens, UniProt Q9UDY8); assay: HSQC NMR binding
OCI-Ly3 cells = assay: Growth inhibition, ATP-based luminescent assay; assay type: cell-based, human; conditions: OCI-Ly3, single dose, 48 hr
Outline: as §1

HBL-1 and TMD8 cells = assay: Trypan blue cell number and Annexin V+ DAPI− apoptosis time course, 14 days; assay type: cell-based, human; conditions: treated daily at GI25 and GI50, 14 days
Outline: as §2

[18] = tested on: primary human GCB DLBCL cells; assay: Primary human DLBCL ex vivo viability, trypan blue; assay type: cell-based; conditions: 0.8 µM, 48 hr
Outline: (§5)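 Single-cell suspensions came from lymph-node biopsies of five DLBCL patients, prepared by physical disruption and density-gradient separation. GCB versus non-GCB status was assigned by Hans-criteria IHC. Cells were cultured in RPMI with 20% FBS and antibiotics and exposed to 0.8 µM test compound (1 µM for one patient) or DMSO in quadruplicate for 48 hr. Cell number and viability were counted by trypan blue and normalised to vehicle.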

[19] = tested on: NF-κB reporter in 293T cells expressing MALT1 WT; assay: NF-κB reporter assay, PMA/ionomycin, BCL10 + MALT1 WT; assay type: cell-based; conditions: 2 µM pretreatment 30 min, PMA/ionomycin 2 hr
HBL-1 cells [20] = assay: BrdU incorporation-DAPI cell cycle; assay type: cell-based, human; conditions: 24 and 48 hr
Outline: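 HBL-1 cells were treated with test compound for 24 and 48 hr, then pulse-labelled with BrdU and co-stained with DAPI. Cell-cycle phases (S, G1-0, sub-G0) were read by flow cytometry. Data are mean ± SD of two independent experiments.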

OCI-Ly1 = assay: CFSE dilution proliferation assay; assay type: cell-based, human; conditions: increasing concentrations, 48, 72, and 96 hr
Outline: as §4

[21] = tested on: nuclear c-REL and p65 in HBL-1 and TMD8 cells; assay: Western blots for c-REL and p65 in nuclear extracts; assay type: cell-based, human; conditions: 24 hr, 200 nM for HBL-1 and 500 nM for TMD8
Outline: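 Nuclear extracts were prepared from HBL-1 cells (200 nM test compound) and TMD8 cells (500 nM) after 24 hr treatment and immunoblotted for c-REL and p65.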

caspase-3 = caspase-3 (Homo sapiens, UniProt P42574); assay: Caspase selectivity; assay type: biochemical
Chain of caspase-3 (P42574 29-175 limits assumed, species assumed): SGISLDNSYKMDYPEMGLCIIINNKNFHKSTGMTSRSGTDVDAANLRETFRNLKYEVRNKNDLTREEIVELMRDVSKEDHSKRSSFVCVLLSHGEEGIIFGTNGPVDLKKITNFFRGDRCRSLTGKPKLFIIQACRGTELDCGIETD
Chain of caspase-3 (P42574 176-277 limits assumed, species assumed): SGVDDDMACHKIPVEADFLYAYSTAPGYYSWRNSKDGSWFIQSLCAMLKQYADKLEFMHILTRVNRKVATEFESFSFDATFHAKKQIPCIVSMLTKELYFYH

[22] = tested on: primary human non-GCB DLBCL cells; assay: Primary human DLBCL ex vivo viability, trypan blue; assay type: cell-based; conditions: 0.8 µM, 48 hr
Outline: as §5

TMD8 xenografts = assay: TMD8 xenograft in NOD-SCID mice; assay type: in vivo; conditions: IP 25 mg/kg/day, 14 injections
Outline: as §3

COCCOc1nc(-c2ccc(Cl)c(Cl)c2)n(-c2ccc(NC(=O)CCl)cc2)n1 [MI-2]
growth inhibition (HLY-1 cells): resistant | apoptosis (caspase-3/7 cleavage) [1]: dose-dependent apoptosis within 48 hr | cell number and apoptosis (OCI-Ly1 cells): no effect on OCI-Ly1 cells | apoptotic cells (TUNEL) relative to vehicle (OCI-Ly1 xenografts): not in OCI-Ly1 xenografts | proliferation (Ki-67 staining) compared to vehicle (OCI-Ly1 xenografts): no difference | tumor growth versus vehicle (OCI-Ly1 xenografts): no effect on the growth | covalent binding by LC-MS [2]: can bind covalently to MALT1 | inhibition reached [3]: ~100% | growth inhibition (U2932 cells): resistant | activity against caspase-8 (caspase-8): little activity | intracellular concentration (HBL-1 cells [4]; HBL-1, 0.2 µM, 2 hr): 5 µM | free intracellular drug (HBL-1 cells [4]; HBL-1, 0.2 µM, by 12 hr): virtually no detectable free MI-2 | increase in intracellular concentration (HBL-1 cells [4]; HBL-1 exposed to 0.02, 0.2, or 2 µM for 2 hr, washed three times): 18- to 30 fold | cleavage of A20, BCL10, and RELB [5]: diminished the abundance of cleaved forms and/or increased the abundance of full-length proteins | growth inhibition [6]: resistant | GI50 (OCI-Ly10 cells): 400 nM | apoptotic cells (TUNEL) relative to vehicle (HBL-1 xenografts): significant increase in apoptotic cells | c-REL nuclear protein in tumor sections (HBL-1 xenografts): reduced c-REL nuclear protein | proliferation (Ki-67 staining) compared to vehicle (HBL-1 xenografts): significant decrease in proliferation | tumor growth versus vehicle (HBL-1 xenografts): profoundly suppressed the growth | enrichment of Z-VRPR-FMK signature (GSEA) [7]: significantly enriched among genes downregulated after MI-2 treatment | inhibition of caspase-3/7 activity or apoptosis in cell-based assays (caspase-3/7 activity): did not inhibit | GI50 (HBL-1 cells [8]): 200 nM | recovery of cells (HBL-1 cells [9]): only started to become evident after 48 hr | NF-κB induction by PMA/ionomycin [10]: did not significantly affect | GI50 (TMD8 cells): 500 nM | inhibition of MALT1 cleavage of CYLD ([11]; HBL-1, 5 µM for 8 hr, Z-VRPR-FMK 50 µM positive control): most potent compound | MALT1-mediated cleavage of CYLD ([11]; HBL-1, increasing concentrations, 24 hr): dose-dependent decrease in MALT1-mediated cleavage | covalent binding by LC-MS [12]: markedly reduced covalent binding | 25% growth-inhibitory concentration (GI25) [13]: high-nanomolar range | nuclear c-REL (flow cytometry) [14]: reduced nuclear c-REL to a similar extent | Complete peripheral blood counts, biochemistry, and liver function tests (C57BL/6 mice; daily IP 25 mg/kg over 14 days): normal | toxicity 1: physical indicators of sickness (C57BL/6 mice; daily IP, increasing doses 0.05 to 25 mg/kg over 10 days, cumulative 51.1 mg/kg): no evidence of lethargy, weight loss | reduction in NF-κB reporter activity ([15]; 8 hr): 20% | reduction in NF-κB reporter activity ([15]; 24 hr): 50% | activity against caspase-9 (caspase-9): little activity | proliferation (CFSE dilution) [16]: substantially inhibited proliferation | binding by HSQC NMR [17]: robust interaction | GI50 (OCI-Ly3 cells): 400 nM | cell number and apoptosis (HBL-1 and TMD8 cells): profoundly suppressed | response of primary cases (cell number and viability) [18]: none of the GCBs did | NF-κB induction by PMA/ionomycin [19]: significantly inhibited NF-κB induction | cell cycle (BrdU-DAPI) (HBL-1 cells [20]): dose-dependent decrease in S phase | proliferation (CFSE dilution) (OCI-Ly1): did not affect OCI-Ly1 | nuclear c-REL (western blot) [21]: clear reduction of nuclear c-REL | nuclear p65 levels (western blot) [21]: did not affect p65 levels | activity against caspase-3 (caspase-3): little activity | response of primary cases (cell number and viability) [22]: two of the non-GCB cases responded | apoptotic cells (TUNEL) relative to vehicle (TMD8 xenografts): significant increase in apoptotic cells | proliferation (Ki-67 staining) compared to vehicle (TMD8 xenografts): significant decrease in proliferation | tumor growth versus vehicle (TMD8 xenografts): profoundly suppressed the growth
